According to publication PMC7327769 (Asian Journal of Pharmaceutical Sciences, 2019):

Columns and labels:
[1] = Solubility testing of saquinavir in oils, surfactants, and co-surfactants; type: physicochemical; conditions: 20 °C, 24 h
In short: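 Excess test compound added to each neat excipient and stirred magnetically. Content quantified by HPLC with UV detection at 240 nm (retention 3.8 min). Expressed as mg/g, mean ± standard deviation.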

[2] = after oral administration to HIV-infected patients; cited from earlier work

Solubility of saquinavir ([1]; in Capryol 90 (oil)): 145 ± 12.6 mg/g
Solubility of saquinavir ([1]; in Cremophor® EL (surfactant)): 55 ± 5.0 mg/g
Solubility of saquinavir ([1]; in Labrafac® CM10 (oil)): 57 ± 4.2 mg/g
Solubility of saquinavir ([1]; in Labrasol® (surfactant)): 105 ± 5.0 mg/g
Solubility of saquinavir ([1]; in PEG 400 (co-surfactant)): 40 ± 3.4 mg/g
Solubility of saquinavir ([1]; in Propylene glycol (co-surfactant)): 228 ± 19.5 mg/g
Solubility of saquinavir ([1]; in Transcutol® HP (co-surfactant)): 158 ± 17.8 mg/g
Solubility of saquinavir ([1]; in Triglyceride (oil)): 1.9 ± 0.4 mg/g
Solubility of saquinavir ([1]; in Tween® 80 (surfactant)): 37 ± 4.3 mg/g
Solubility of saquinavir ([1]; in Water (aqueous phase)): 2.2 ± 0.3 mg/g
SMILES: CC(C)(C)NC(=O)[C@@H]1C[C@@H]2CCCC[C@@H]2CN1C[C@@H](O)[C@H](Cc1ccccc1)NC(=O)[C@H](CC(N)=O)NC(=O)c1ccc2ccccc2n1 [saquinavir, Saquinavir]
time of the highest saquinavir concentration in plasma [2]: 2 to 4 h
